From PubChem
A selection: hits, their analogues and other compounds. The true share with any hit is near 3%.
Apaf-1 inh: inhibitors of human Apaf-1 apoptosome, primary screen, biochemical, DEVD-Rh110 fluorescence, uHTS | inhibition, % at 20 µM | reconstituted apoptosome caspase-3 activity | 330,000 tested, 0.71% active | Apoptotic protease-activating factor 1 (Homo sapiens), O14727; active = inhibition of at least 40% at 20 µM;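 also: plate controls were DMSO wells for no effect and DEVD-CHO caspase inhibitor wells for full effect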
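Material: cell-free apoptosome with Apaf-1, procaspase-3 and caspase-9; Buffer or medium: Hepes pH 7.5 with detergent and BSA; Reagent: cytochrome c trigger plus (Z-DEVD)2-Rh110 caspase-3 substrate; Times: compound with Apaf-1, dATP, procaspase-3 30 min, then 50 min reaction, room temperature; Technique: Rh110 fluorescence intensity.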
SENP6 inh: SENP6 protease inhibitors, primary screen, biochemical, luminescence, uHTS. Sentrin-specific protease 6 (Homo sapiens), Q9GZR1. AID 2599, 2010. 330,000 tested, 1.8% active. inhibition, % at 10 µM. Recombinant SENP6 catalytic domain, aminoluciferin luminescence;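 active = inhibition above about 50% at the single tested dose, limit read from the data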;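 also: plate controls were DMSO wells with enzyme for no effect and DMSO wells lacking enzyme for full effect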
Target sequence (Q9GZR1 628-1112 limits assumed): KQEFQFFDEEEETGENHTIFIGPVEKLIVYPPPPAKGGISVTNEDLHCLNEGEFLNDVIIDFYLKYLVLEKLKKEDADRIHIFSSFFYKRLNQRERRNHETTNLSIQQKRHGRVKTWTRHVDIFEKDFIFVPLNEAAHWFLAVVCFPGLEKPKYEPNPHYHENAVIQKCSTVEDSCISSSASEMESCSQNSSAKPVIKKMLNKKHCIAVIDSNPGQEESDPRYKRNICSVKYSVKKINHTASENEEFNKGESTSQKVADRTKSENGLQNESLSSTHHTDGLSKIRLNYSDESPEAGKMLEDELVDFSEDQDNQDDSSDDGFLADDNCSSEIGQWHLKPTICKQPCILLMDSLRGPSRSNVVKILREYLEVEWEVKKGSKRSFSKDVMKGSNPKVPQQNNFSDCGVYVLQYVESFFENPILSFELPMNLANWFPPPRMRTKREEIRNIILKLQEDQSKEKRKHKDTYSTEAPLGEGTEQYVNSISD
SENP8 block-1: human SENP8 protease inhibitors, primary screen, biochemical, fluorescence, Nedd8 protein substrate, uHTS | 360,000 tested, 0.64% active | Sentrin-specific protease 8 (Homo sapiens), Q96LD8 | recombinant SENP8 | AID 602440, 2012 | inhibition, % at 20 µM; in the data active = inhibition mostly above about 40%, no sharp cut-off; inactive = mostly below about 27%
SENP7 inh: SENP7 protease inhibitors, primary screen, biochemical, luminescence, uHTS | recombinant SENP7, Z-RLRGG-aminoluciferin luminescence, 40 min | inhibition, % at 5 µM | 330,000 tested, 1.5% active | Sentrin-specific protease 7 (Homo sapiens), Q9BQF6 | AID 434973, 2010;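 active = inhibition above about 50% at the single test dose, limit read from the data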;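 also: plate controls were DMSO with enzyme for no effect and no enzyme buffer wells for full effect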
UBC13 polyUb: UBC13 polyubiquitin chain formation inhibitors, primary screen, biochemical, TR-FRET, uHTS | Ubiquitin-conjugating enzyme E2 N (Homo sapiens), P61088 | inhibition, % at 20 µM | 330,000 tested, 0.47% active; in the data active = inhibition above about 45%, passing the limit was not always enough
SENP8 block-2: SENP8 protease inhibitors, primary screen, biochemical, luminescence | purified SENP8, Z-RLRGG-aminoluciferin cleavage | inhibition, % at 10 µM | 330,000 tested, 1.2% active | AID 2540, 2010; in the data active = inhibition above about 50%
SENP8 confirm: SENP8 protease inhibitors, retest, confirmation, biochemical, luminescence, single concentration; Recombinant SENP8, Z-RLRGG-aminoluciferin luminescence, 60 min; inhibition, % at 12.5 µM; shares compounds with SENP7 inh; 6,200 tested, 40% active;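 active = mean inhibition across replicates above about 50%, limit read from the data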
SENP6 confirm: SENP6 protease inhibitors, confirmation, biochemical, luminescence, single concentration; shares compounds with SENP7 inh; recombinant SENP6, Z-RLRGG-aminoluciferin luminescence; inhibition, % at 12.5 µM; 6,200 tested, 58% active; AID 488915, 2010
SENP7 conf: SENP7 protease inhibitors, retest, confirmation, biochemical, luminescence, single concentration | shares compounds with SENP7 inh | recombinant SENP7, Z-RLRGG-aminoluciferin luminescence, 40 min | inhibition, % at 12.5 µM | 6,200 tested, 69% active
Casp3 SENP sel: caspase-3 protease inhibitors, confirmation, selectivity assay for SENP inhibitor project, biochemical, single concentration | shares compounds with SENP7 inh | purified caspase-3, Z-DEVD-aminoluciferin luminescence, 60 min | inhibition, % at 12.5 µM | 6,200 tested, 60% active;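 active = mean inhibition above about 50%, limit read from the data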;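 also: plate controls were enzyme with DMSO for no effect and wells without caspase-3 for full effect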
Target sequence (P42574 28-227 limits assumed): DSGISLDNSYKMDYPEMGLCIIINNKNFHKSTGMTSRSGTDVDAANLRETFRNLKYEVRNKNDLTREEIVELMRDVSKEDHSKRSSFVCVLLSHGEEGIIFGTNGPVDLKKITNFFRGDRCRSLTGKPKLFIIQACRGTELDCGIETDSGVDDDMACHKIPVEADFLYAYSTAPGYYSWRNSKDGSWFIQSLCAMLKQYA
SENP luc ctr: luminescence interference (SENP counter-screen) | shares compounds with SENP7 inh | Pre-incubated SENP8/Z-RLRGG-aminoluciferin, luciferase luminescence interference | inhibition, % at 12.5 µM | 6,200 tested, 39% active;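 active = mean inhibition above about 50% when retested at one dose, limit read from the data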;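 also: plate controls were DMSO wells with completed reaction for no effect and substrate without enzyme for full effect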
The depositor's hits bear a star.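 The calls were made as follows, unless noted: active = mean inhibition above about 50% in the one-dose retest (limit read from the data); inactive = the rest.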

CC(C)CNC(=O)c1cccc2c(-c3cccc(C(N)=O)c3)coc12 was read as SENP8 block-1 10.9.
For Cc1cc(N2Cc3ccccc3C2)ccc1C=O the results were Apaf-1 inh -5.7, SENP6 inh 56.7*, SENP8 block-1 -2.3, SENP7 inh 10.9, UBC13 polyUb -7.3, SENP8 block-2 49.7, SENP8 confirm 45.1, SENP6 confirm 72.8*, SENP7 conf 93.0*, Casp3 SENP sel 80.2* and SENP luc ctr 28.3.
Screening O=C(Nc1ccccc1)Nc1ccc(C(=O)N2CCOCC2)cc1 returned Apaf-1 inh -2.3, SENP6 inh 58.5*, SENP8 block-1 19.1, SENP7 inh 81.8*, UBC13 polyUb 2.7, SENP8 block-2 60.8*, SENP8 confirm 80.9*, SENP6 confirm 81.2*, SENP7 conf 96.6*, Casp3 SENP sel 93.4* and SENP luc ctr 82.2*.
For O=C1/C(=C/c2ccc(O)cc2)COc2ccccc21 the results were Apaf-1 inh 9.0, SENP6 inh 94.8*, SENP8 block-1 -10.4, SENP7 inh 93.4*, UBC13 polyUb 3.2, SENP8 block-2 83.1*, SENP8 confirm 93.9*, SENP6 confirm 89.7*, SENP7 conf 94.0*, Casp3 SENP sel 65.7* and SENP luc ctr 88.7*.
`COc1ccc(C2=NOC(Cn3nc(C(=O)NCc4ccco4)cc3-c3ccccc3)C2)cc1` (centres undefined) gave Apaf-1 inh 12.0, SENP6 inh -13.5, SENP8 block-1 8.4, SENP7 inh -1.1, UBC13 polyUb 3.8 and SENP8 block-2 -6.5.
`Cn1c(=O)c2c(nc(NCc3ccccc3)n2C)n(C)c1=O` gave Apaf-1 inh 0.6, SENP6 inh 1.0, SENP8 block-1 9.9, SENP7 inh -4.4, UBC13 polyUb 5.1 and SENP8 block-2 -2.7.
For Fc1ccc(N/N=C/C=C/c2ccccc2)c(F)c1 the results were Apaf-1 inh 6.3, SENP6 inh 37.4, SENP8 block-1 -378.4, SENP7 inh 4.1, UBC13 polyUb 7.4 and SENP8 block-2 -12.7.
Screening CC(=O)Nc1ccc(-c2csc(Nc3ccccn3)n2)cc1 returned Apaf-1 inh -17.3, SENP6 inh 86.7*, SENP8 block-1 -5.8, SENP7 inh 73.4*, UBC13 polyUb 20.4, SENP8 block-2 74.8*, SENP8 confirm 74.2*, SENP6 confirm 78.6*, SENP7 conf 95.7*, Casp3 SENP sel 60.2* and SENP luc ctr 86.5*.
For CCOc1ccc2nc(NC(=O)C3(C)CC3(Br)Br)sc2c1 (centres undefined) the results were Apaf-1 inh 8.3, SENP6 inh -16.8, SENP8 block-1 21.7, SENP7 inh 0.8, UBC13 polyUb 7.1 and SENP8 block-2 0.8.
Screening CCCOc1ccc(C(=O)NC(=S)Nc2nc3ccccc3s2)cc1 returned Apaf-1 inh -0.1, SENP6 inh 2.7, SENP8 block-1 26.5, SENP7 inh 91.9*, UBC13 polyUb -0.3, SENP8 block-2 -6.2, SENP8 confirm 5.0, SENP6 confirm 10.5, SENP7 conf 15.9, Casp3 SENP sel 5.1 and SENP luc ctr 12.1.
`Nc1nnnn1/N=C/c1ccccc1` gave Apaf-1 inh 2.1, SENP6 inh 14.8, SENP8 block-1 11.3, SENP7 inh 2.3, UBC13 polyUb 2.6 and SENP8 block-2 -1.4.
`CC(C)NC(=O)c1ccc2c3n(nc2c1)-c1ccccc1CO3` gave Apaf-1 inh 3.7, SENP6 inh 77.1*, SENP8 block-1 -112.1, SENP7 inh 77.6*, UBC13 polyUb -6.7, SENP8 block-2 78.1*, SENP8 confirm 88.1*, SENP6 confirm 86.6*, SENP7 conf 97.6*, Casp3 SENP sel 94.2* and SENP luc ctr 81.1*.
`N#CCSc1nc2ccccc2c(=O)n1CCCC(=O)NCc1ccco1` gave Apaf-1 inh -2.2, SENP6 inh -1.2, SENP8 block-1 11.5, SENP7 inh 11.3, UBC13 polyUb 2.4 and SENP8 block-2 -0.5.
Screening Cc1cccc(NC(=S)N2CCN(S(=O)(=O)c3ccc(F)cc3)CC2)c1 returned Apaf-1 inh 11.1, SENP6 inh -2.8, SENP8 block-1 12.1, SENP7 inh -5.9, UBC13 polyUb 4.3 and SENP8 block-2 7.6.
`O=C(Nc1cccc(OC(F)(F)F)c1)C1Cc2c(-c3ccccc3Oc3ccccc3)ccnc2O1` (centres undefined) gave SENP8 block-1 9.8.
Cc1cc(=O)oc2ccc(OCc3ccccc3)cc12 was read as Apaf-1 inh 0.9, SENP6 inh -14.6, SENP8 block-1 -112.6, SENP7 inh -0.1, UBC13 polyUb 11.8 and SENP8 block-2 -7.0.
Screening O=C(CSc1nc2ccccc2[nH]1)c1ccccc1F returned Apaf-1 inh 1.7, SENP6 inh 56.9*, SENP8 block-1 3.1, SENP7 inh 47.4, UBC13 polyUb -4.3, SENP8 block-2 33.2, SENP8 confirm 50.8*, SENP6 confirm 43.9, SENP7 conf 81.3*, Casp3 SENP sel 63.3* and SENP luc ctr 61.8*.
Screening COc1ccc2cc(-c3csc(-c4cccnc4)n3)ccc2c1 returned Apaf-1 inh -7.0, SENP6 inh 5.3, SENP8 block-1 -133.6, SENP7 inh 67.1*, UBC13 polyUb 7.0, SENP8 block-2 -13.0, SENP8 confirm 16.7, SENP6 confirm 12.1, SENP7 conf 14.6, Casp3 SENP sel 10.2 and SENP luc ctr -0.5.
